# Test results from ChEMBL document CHEMBL1156450, “Naloxone acts as a potent analgesic in transgenic mouse models of sickle cell anemia” (Proc Natl Acad Sci U S A, 2007).
# Calls of active or inactive are those of the source. The rule behind the calls is not given here.
# Experiments:
# [1] = test system: Mus musculus; test: Antinociceptive effect in NY1DD transgenic mouse assessed as partial agonist response at 8 nmol, icv by heat tail flick test; assay type: functional
# [2] = test system: Mus musculus; test: Antinociceptive effect in intrathecally dosed NY1DD transgenic mouse after 6 hrs by heat tail flick test; assay type: functional
# Summary of the method: (§1)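 Male mice aged 10–12 weeks, housed on a 12-h light/dark cycle. Radiant heat was aimed at the dorsal tail and the latency to flick was recorded. Dosing volumes were 5 μl per mouse for i.c.v. and i.t. and 10 ml/kg for s.c. At least three groups of 8–10 mice per paradigm; each mouse was used once. ED50 with 95% confidence intervals came from a parallel line assay.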
# [3] = test system: Mus musculus; test: Antinociceptive effect in icv dosed NY1DD transgenic mouse after 1 hr by heat tail flick test; assay type: functional; summary of the method: as §1
# [4] = species: Mus musculus; test: Down-regulation of CCR5 mRNA expression in sickle cell anemic NY1DD transgenic mouse; assay type: functional, organism-based
# Summary of the method: (§2)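 C57BL/6J and NY1DD mice received 25 pmol per mouse of drug or 0.9% saline (5 μl). Brains were removed 10 min later, frozen in liquid N2 and used for RNA isolation and cDNA microarray hybridization (control RNA labeled with Cy3-dCTP; 42°C for 16 h).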
# [5] = test system: Mus musculus; test: Reduction of analgesic activity in NY1DD transgenic mouse pretreated with Met-RANTES 2 hrs before drug administration; assay type: functional, organism-based
# Summary of the method: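 NY1DD mice received Met-RANTES at 50 ng per mouse 2 h before the test drug. Analgesia was measured by radiant heat tail-flick.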
# [6] = biological target: T1, C-C chemokine receptor type 5 (Mus musculus, UniProt P51682); test: Binding affinity to CCR5 in NY1DD transgenic mouse brain membrane; assay type: tissue-based
# Summary of the method: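 [3H]Naloxone saturation binding on pooled brains (cerebellum removed) from three mice. Tissue was homogenized in ice-cold Hepes pH 7.4, washed repeatedly with a 90-min ice step to deplete endogenous opiates, and used as a 2% suspension. Incubation was 90 min at room temperature; nonspecific binding was defined with 10 μM naloxone. Samples were filtered on PEI-soaked GF/C and counted by scintillation. Kd came from global fitting. Triplicates; 2–3 experiments, mean ± SEM.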
# [7] = biological target: T1, C-C chemokine receptor type 5; test: Binding affinity to CCR5 in C57BL/6J mouse brain membrane; assay type: cell membranes
# [8] = test system: Mus musculus; test: Antinociceptive effect in […] dosed sickle cell anemic NY1DD transgenic mouse after 10 mins by heat tail flick test; assay type: functional
# [9] = test system: Mus musculus; test: Antinociceptive effect in sc dosed sickle cell anemic NY1DD transgenic mouse after 60 mins by heat tail flick test; assay type: functional; settings: 1 h; summary of the method: as §1
# [10] = species: Mus musculus; test: Down-regulation of CCR5 mRNA expression in C57BL/6J mouse; assay type: functional, organism-based; summary of the method: as §2
# [11] = test system: Mus musculus; test: Antinociceptive effect in icv dosed sickle cell anemic hBERK1 transgenic mouse after 10 mins by heat tail flick test; assay type: functional; summary of the method: as §1
# [12] = test system: Mus musculus; test: Antinociceptive effect in icv dosed sickle cell anemic NY1DD transgenic mouse after 10 mins by heat tail flick test; assay type: functional; summary of the method: as §1
# [13] = species: Mus musculus; test: Antinociceptive effect in NY1DD transgenic mouse assessed as partial agonist response at 2.5 nmol by heat tail flick test; assay type: functional
# [14] = test system: Mus musculus; test: Antinociceptive effect in sc dosed C57BL/6J mouse after 60 mins by heat tail flick test; settings: 1 h
# [15] = test system: Mus musculus; test: Antinociceptive effect in icv dosed C57BL/6J mouse after 10 mins by heat tail flick test; assay type: functional; summary of the method: as §1
# [16] = test system: Mus musculus; test: Antinociceptive effect in intrathecally dosed C57BL/6J mouse after 10 mins by heat tail flick test; assay type: functional; summary of the method: as §1
# [17] = species: Mus musculus; test: Decrease in analgesic activity in CCL5 pretreated C57BL/6J mouse; assay type: functional, organism-based
# Summary of the method: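 C57BL/6J mice were pretreated i.c.v. with murine RANTES (CCL5) at two doses 20 min before i.c.v. morphine, then tested by radiant heat tail-flick. The antagonist ED50 of RANTES was given with a 95% confidence interval. For reversal, 50 ng Met-RANTES per mouse was given 2 h before RANTES.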
# T1 sequence (P51682 whole entry): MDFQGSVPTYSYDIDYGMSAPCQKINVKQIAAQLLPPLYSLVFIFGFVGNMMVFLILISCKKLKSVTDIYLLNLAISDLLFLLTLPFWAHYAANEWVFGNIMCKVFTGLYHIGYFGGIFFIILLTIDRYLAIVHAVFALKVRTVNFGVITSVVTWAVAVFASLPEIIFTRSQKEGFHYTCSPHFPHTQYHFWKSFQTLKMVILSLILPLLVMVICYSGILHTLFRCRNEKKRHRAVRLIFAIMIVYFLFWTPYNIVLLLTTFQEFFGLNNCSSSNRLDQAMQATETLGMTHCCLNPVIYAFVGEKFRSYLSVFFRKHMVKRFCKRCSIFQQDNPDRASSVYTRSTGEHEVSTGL
structure (smiles),measurement,setting,value
O=C1CC[C@@]2(O)[C@H]3Cc4ccc(O)c5c4[C@@]2(CCN3CC2CC2)[C@H]1O5 [NALTREXONE],Activity,[1],33%
Oc1ccc2c3c1O[C@H]1c4[nH]c5c(c4C[C@@]4(O)[C@@H](C2)N(CC2CC2)CC[C@]314)C[C@@]1(O)[C@H]2Cc3ccc(O)c4c3[C@@]1(CCN2CC1CC1)[C@H]5O4 [NORBINALTORPHIMINE],ED50,[2],0.46 nmol
same,ED50,[3],1.55 nmol
C=CCN1CC[C@]23c4c5ccc(O)c4O[C@H]2C(=O)CC[C@@]3(O)[C@H]1C5 [NALOXONE],Activity,[4],Active
same,Activity,[5],Active
same,Kd,[6],0.0105 µM
same,Kd,[7],0.0208 µM
same,ED50,[8],0.045 nmol
same,ED50,[9],2.83 µmol/kg
same,Activity,[10],inactive
same,ED50,[11],0.03 nmol
same,ED50,[12],0.014 nmol
Oc1ccc2c3c1O[C@H]1c4[nH]c5ccccc5c4C[C@@]4(O)[C@@H](C2)N(CC2CC2)CC[C@]314 [NALTRINDOLE],Activity,[13],10%
CN1CC[C@]23c4c5ccc(O)c4O[C@H]2[C@@H](O)C=C[C@H]3[C@H]1C5 [MORPHINE],ED50,[14],6.47 µmol/kg
same,ED50,[8],0.085 nmol
same,ED50,[15],2.7 nmol
same,ED50,[16],0.088 nmol
same,ED50,[9],2.36 µmol/kg
same,Activity,[17],Active
same,ED50,[12],3.95 nmol
